# From article PMC11261775 (eBioMedicine, 2024)
# Experiments:
# [1] = test system: prostate cancer cells (C4-2, CWR22Rv1, PC-3, DU145); assay: Cell viability assay, AR-positive and AR-negative prostate cancer cells; format: cell-based; details: 48 h treatment
# In short: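 Cells were seeded in 96-well plates in multiple wells and allowed to adhere. They were then exposed for 48 h to graded concentrations of test compound, nano vehicle (Se nanoparticles without peptide) or free peptide. CCK-8 reagent was added for 2 h, then absorbance was read at 450 nm. Data were normalised to the untreated group and given as mean ± SD.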
# [2] = biological target: CBP (Homo sapiens, UniProt Q92793); assay: Immunoblotting of CBP in prostate cancer cells; format: cell-based; details: immunoblot
# In short: (§1)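 Drug treatment lasted 24 h unless otherwise stated. Cells were PBS-washed, lysed, and lysates spun at 13,000×g for 15 min at 4 °C, then BCA-quantified and boiled 5 min. Equal protein was run on 6–10% Tris-glycine SDS-PAGE and transferred to PVDF. Membranes were blocked 1 h in 5% milk, incubated with primary antibody (in 3% BSA/TBST) overnight at 4 °C, then secondary antibody 1 h at room temperature. Detection was by ECL.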
# [3] = test system: CWR22Rv1 xenografts; assay: CWR22Rv1 xenograft mouse model; format: in vivo, BALB/c nude mice
# In short: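 Thirty-five male 4-week-old BALB/c nude mice were randomised into 7 groups of 5. Each received 6 × 10⁶ 22Rv1 cells mixed 1:1 with Matrigel, injected s.c. into the right shoulder. After tumours formed, dosing was i.p. every other day for 21 days, with reference agents also at 5 mg/kg. Volume was calculated as length × width²/2. Tumours went to H&E or IHC, scored as intensity (0–3) × positive-cell percentage grade (1–4).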
# [4] = test system: prostate cancer cells; assay: Cell internalization by confocal microscopy and flow cytometer; format: cell-based; details: 500 nM rhodamine-labeled drug
# In short: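 C4-2 cells were incubated with 500 nM rhodamine-labelled test compound, and nuclei were stained with DAPI. Imaging was by confocal microscopy, with identical excitation wavelength and detector gain for all images.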
# [5] = biological target: p300/MDM2 binding in 293T cells (Homo sapiens, UniProt Q00987+Q09472); assay: Co-immunoprecipitation of p300 and MDM2; format: cell-based; details: 293T cells transfected with HA-p300 or Flag-MDM2
# Sequence of p300/MDM2 binding in 293T cells (Q09472 whole entry): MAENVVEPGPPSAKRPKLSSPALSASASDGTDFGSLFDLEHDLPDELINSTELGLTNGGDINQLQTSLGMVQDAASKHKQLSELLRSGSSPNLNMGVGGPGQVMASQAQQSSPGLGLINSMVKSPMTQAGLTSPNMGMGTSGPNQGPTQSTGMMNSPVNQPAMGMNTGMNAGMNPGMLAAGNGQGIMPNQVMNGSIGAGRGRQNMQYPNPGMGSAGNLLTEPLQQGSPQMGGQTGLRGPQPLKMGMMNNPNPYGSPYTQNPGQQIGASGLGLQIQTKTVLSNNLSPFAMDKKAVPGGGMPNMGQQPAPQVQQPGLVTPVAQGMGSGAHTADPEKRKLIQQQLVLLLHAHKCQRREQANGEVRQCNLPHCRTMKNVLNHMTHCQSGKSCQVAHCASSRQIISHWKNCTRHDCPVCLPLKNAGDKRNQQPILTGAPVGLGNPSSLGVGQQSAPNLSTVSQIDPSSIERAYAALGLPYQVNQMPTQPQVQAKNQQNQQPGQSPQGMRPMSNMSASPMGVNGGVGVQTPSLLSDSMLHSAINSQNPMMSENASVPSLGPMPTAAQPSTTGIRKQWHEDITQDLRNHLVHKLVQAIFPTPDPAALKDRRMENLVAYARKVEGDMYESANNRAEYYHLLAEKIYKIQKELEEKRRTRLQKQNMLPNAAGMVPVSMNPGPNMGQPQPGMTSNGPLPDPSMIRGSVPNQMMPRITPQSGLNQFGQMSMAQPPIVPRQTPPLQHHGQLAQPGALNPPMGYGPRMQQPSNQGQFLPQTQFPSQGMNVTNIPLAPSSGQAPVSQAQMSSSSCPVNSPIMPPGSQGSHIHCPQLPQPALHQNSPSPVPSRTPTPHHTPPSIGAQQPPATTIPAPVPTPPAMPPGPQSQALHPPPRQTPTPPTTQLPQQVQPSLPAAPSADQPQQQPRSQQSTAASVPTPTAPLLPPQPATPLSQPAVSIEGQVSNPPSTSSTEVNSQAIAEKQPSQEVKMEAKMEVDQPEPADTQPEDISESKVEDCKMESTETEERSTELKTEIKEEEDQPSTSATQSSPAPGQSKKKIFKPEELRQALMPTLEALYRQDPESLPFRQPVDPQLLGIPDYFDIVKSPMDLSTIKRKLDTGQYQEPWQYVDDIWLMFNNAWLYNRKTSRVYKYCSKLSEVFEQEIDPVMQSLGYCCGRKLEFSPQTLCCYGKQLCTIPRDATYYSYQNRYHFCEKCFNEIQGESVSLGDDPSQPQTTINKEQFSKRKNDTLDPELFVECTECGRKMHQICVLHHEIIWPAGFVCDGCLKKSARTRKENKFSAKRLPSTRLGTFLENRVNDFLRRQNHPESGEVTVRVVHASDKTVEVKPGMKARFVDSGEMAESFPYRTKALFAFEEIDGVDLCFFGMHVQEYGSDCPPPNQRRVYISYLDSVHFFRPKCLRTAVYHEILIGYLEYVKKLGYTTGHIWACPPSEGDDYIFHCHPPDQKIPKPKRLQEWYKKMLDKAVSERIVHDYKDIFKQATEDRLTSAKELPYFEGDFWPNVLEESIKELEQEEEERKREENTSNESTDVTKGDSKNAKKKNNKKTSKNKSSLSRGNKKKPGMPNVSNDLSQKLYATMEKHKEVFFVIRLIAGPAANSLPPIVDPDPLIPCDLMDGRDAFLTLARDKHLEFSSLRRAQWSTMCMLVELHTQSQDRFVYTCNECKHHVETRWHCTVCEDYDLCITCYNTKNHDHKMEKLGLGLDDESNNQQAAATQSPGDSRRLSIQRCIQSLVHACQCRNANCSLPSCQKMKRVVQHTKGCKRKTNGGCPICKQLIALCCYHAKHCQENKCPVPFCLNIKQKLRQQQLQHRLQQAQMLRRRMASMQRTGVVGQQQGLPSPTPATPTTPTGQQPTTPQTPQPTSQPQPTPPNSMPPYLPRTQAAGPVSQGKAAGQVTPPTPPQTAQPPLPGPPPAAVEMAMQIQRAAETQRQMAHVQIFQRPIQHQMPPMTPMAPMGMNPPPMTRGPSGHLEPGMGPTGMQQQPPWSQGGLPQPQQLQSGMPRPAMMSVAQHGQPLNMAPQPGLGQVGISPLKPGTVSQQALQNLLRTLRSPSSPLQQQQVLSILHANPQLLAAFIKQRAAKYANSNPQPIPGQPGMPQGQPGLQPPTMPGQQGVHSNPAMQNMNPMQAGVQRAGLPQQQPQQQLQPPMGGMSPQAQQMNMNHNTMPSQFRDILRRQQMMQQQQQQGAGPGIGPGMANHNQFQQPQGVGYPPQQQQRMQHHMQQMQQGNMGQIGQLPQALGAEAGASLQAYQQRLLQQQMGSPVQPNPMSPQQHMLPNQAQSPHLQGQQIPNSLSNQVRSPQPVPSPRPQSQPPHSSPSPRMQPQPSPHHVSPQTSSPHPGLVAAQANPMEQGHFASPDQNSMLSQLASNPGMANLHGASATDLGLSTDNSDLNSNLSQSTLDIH
# Sequence of p300/MDM2 binding in 293T cells (Q00987 whole entry): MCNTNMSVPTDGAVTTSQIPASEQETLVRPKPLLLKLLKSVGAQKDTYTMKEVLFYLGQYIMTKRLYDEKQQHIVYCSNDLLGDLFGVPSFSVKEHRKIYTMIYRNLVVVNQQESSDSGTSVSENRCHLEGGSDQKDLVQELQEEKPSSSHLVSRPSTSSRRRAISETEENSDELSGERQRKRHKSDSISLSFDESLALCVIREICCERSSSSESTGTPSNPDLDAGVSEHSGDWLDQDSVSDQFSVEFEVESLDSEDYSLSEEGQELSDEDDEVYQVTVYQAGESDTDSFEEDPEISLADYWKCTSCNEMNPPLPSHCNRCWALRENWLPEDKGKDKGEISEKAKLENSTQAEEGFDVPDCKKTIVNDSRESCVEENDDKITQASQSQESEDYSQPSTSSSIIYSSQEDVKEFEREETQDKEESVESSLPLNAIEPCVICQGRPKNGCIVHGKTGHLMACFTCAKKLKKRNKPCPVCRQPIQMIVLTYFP
# In short: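 293T cells were transfected with HA-p300 or Flag-MDM2 plasmids. They were lysed 15 min on ice in IP buffer with protease and phosphatase inhibitors, then spun at 13,000×g for 15 min at 4 °C. Supernatants were incubated with anti-HA agarose beads for 12 h at 4 °C, with or without test compound. Beads were washed, boiled 5 min in loading buffer and analysed by Western blot.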
# [6] = test system: prostate cancer cells; assay: Wound healing and transwell invasion assays; format: cell-based; details: wound healing 24 h and 48 h; transwell 36 h
# In short: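 For wound healing, confluent PC3 and DU145 monolayers were scratched with a 200 μl tip and rinsed with PBS. Test compound was added in serum-free medium, and wounds were photographed at 24 h and 48 h.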
# [7] = biological target: p300 (Homo sapiens, UniProt Q09472); assay: Immunoblotting of p300 degradation in prostate cancer cells; format: cell-based; details: for p300 degradation in prostate cancer cells: immunoblot, 24 h
# Sequence of p300 (Q09472 whole entry): as the sequence (Q09472 whole entry) above
# In short: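 AR-positive and AR-negative prostate cancer cells were exposed for 24 h to a range of concentrations of the test compound (Se-nanoparticle-loaded peptide PROTAC). Cells were PBS-washed three times before harvest and lysates were immunoblotted for p300. Secondary antibody was applied for 1 h at room temperature, with 3 × 5 min TBST washes. Detection was by ECL chemiluminescence.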
# [8] = test system: PC-3 xenografts; assay: PC-3 xenograft mouse model; format: in vivo, BALB/c nude mice
# In short: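 Twenty-five male 4-week-old BALB/c nude mice were randomised into 5 groups of 5 and received 8 × 10⁶ PC-3 cells s.c. into the right shoulder. Dosing began once tumours reached about 200 mm³, about 3 weeks later. Mice received PBS, peptide control, nano vehicle, test compound or a reference inhibitor at 5 mg/kg i.p. every other day for 18 days. Volume was calculated as length × width²/2. Tumours and organs went to H&E, Ki-67 and TUNEL staining. Mean ± SD, t-test.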
# [9] = test system: C4-2 and PC-3 cells; assay: Apoptosis detection by flow cytometry; format: cell-based, human; details: high concentrations, 24 h
# In short: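 Cells were plated at 3 × 10⁵ cells/ml in 6-well plates. Treatment ran 24 h with test compound alongside untreated, nano vehicle and free peptide controls. Cells were harvested, stained with an apoptosis detection kit per its protocol and analysed on a FACSCalibur flow cytometer.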
# [10] = test system: p53; assay: Immunoblotting of p53 and downstream proteins; format: cell-based; details: C4-2 and CWR22Rv1 cells, 1μM
# In short: as §1
# [11] = Biodistribution by fluorescence imaging; format: in vivo, mice; details: rhodamine-labeled drug, i.p., PC-3 xenograft models, 0-72 h
# In short: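 Tumour-bearing mice received rhodamine B-labelled test compound i.p., with injections timed to give exposures of 0, 12, 24, 48 and 72 h. Mice were then euthanised. Heart, liver, spleen, lungs and kidneys were excised and imaged at once on a small-animal in vivo fluorescence system. Distribution was scored by fluorescence intensity.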
# [12] = test system: NE1.3 and H660 cells; assay: Apoptosis detection by flow cytometry; format: cell-based; details: 24 h
# In short: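 NE1.3 cells were grown in medium with 10% androgen-removed FBS. H660 cells were grown in RPMI 1640 with 5% FBS, insulin, transferrin, selenite, hydrocortisone, β-estradiol and 4 mM final L-glutamine. Cells were seeded at 3 × 10⁵ cells/ml in 6-well plates and exposed for 24 h to test compound, untreated, nano vehicle or peptide controls. They were processed with an apoptosis detection kit per protocol and analysed on a FACSCalibur flow cytometer.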
# [13] = test system: prostate cancer cells (PC-3, DU145, C4-2, CWR22Rv1); assay: Colony formation assay; format: cell-based; details: 20 days treatment
# In short: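 Cells were plated in 6-well plates and allowed to attach for 48 h. They were then treated with graded concentrations of test compound for 20 days. Wells were PBS-washed, fixed 30 min in 4% paraformaldehyde and stained 30 min with 0.1% crystal violet. Colonies were counted from images.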
# [14] = biological target: rhodamine-labeled peptide p300 PROTAC drug; assay: fluorescence polarisation
substance,measurement,setting,value
CPWIWDGDNKDDNSTDGGGSGGGTSFEQFWAWLWP [free peptide control],Toxicity in prostate cancer cells (cell viability),[1],no toxicity
CPWIWDGDNKDDNSTDGGGSGGGTSFEQFWAWLWP [p300 PROTAC drug],Reduction of CBP in prostate cancer cells,[2],notably weaker compared to its effect on p300
same,Effect on CWR22Rv1 tumor growth,"[3]; 5 mg/kg i.p. every other day for 21 days, n = 5 per group",significant efficacy in vivo
same,"IHC of CWR22Rv1 tumors (p300, AR, Ki-67, TUNEL)","[3]; 5 mg/kg i.p., n = 5","effectively degraded the p300, AR and Ki-67, and effectively induced the increase of tumor apoptosis"
same,"Efficacy relative to comparator drugs, CWR22Rv1 model",[3]; all at 5 mg/kg i.p. every other day,"better efficacy compared with I-CBP112, dCBP-1, and JQAD1"
same,Cell internalization,[4],internalization of the p300 PROTAC drug in a time-dependent manner
same,Binding of p300 to MDM2 in presence of drug,[5],significantly enhanced
same,Migration and invasion,[6],effectively inhibit the migration and invasion
same,Concentration eliminating the p300 protein,[7]; different prostate cancer cell lines,under 1 μM
same,p300 degradation in prostate cancer cells,[7],effectively degraded p300
same,Effect on PC-3 tumor growth,"[8]; 5 mg/kg i.p. every 2 days for 18 days, n = 5 per group",significant efficacy in vivo
same,"Efficacy relative to I-CBP112, PC-3 model","[8]; same dose, 5 mg/kg",better efficacy compared to small molecular p300/CBP inhibitor I-CBP112 at the same dose
same,"Apoptosis induction, AR-positive and AR-negative cell lines",[9],effectively induced apoptosis
same,Protein level of p53 and downstream proteins,[10],effectively increased the protein level of p53 and its downstream proteins
same,Biodistribution,[11],accumulated within the tumor
same,"Apoptosis induction, NEPC cells",[12],effectively induced apoptosis
same,Colony formation,[13],effectively inhibited colony formation
JQAD1 [reference compound],p300 degradation in prostate cancer cells,[7],poor performance
MDM2 N-terminal domain (domain or fragment),Kd,[14],101 nM
p300 CH1 domain (domain or fragment),Kd,[14],78.3 nM
